Results on 1 substance are retold here after publication PMC5749269 (ACS biomaterials science & engineering, 2017).

Data set [1] relates to PC3 prostate cancer cells. As to the kind of experiment: In vitro cytotoxicity. Format: cell-based. The note with it: 72 h.
A further data set in a line: Zeta potential analysis. Format: physicochemical. Particulars: 100 μM in water, n = 3. The procedure, abridged: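 Micelles made by methanol thin-film evaporation, overnight vacuum drying and 30 min hydration at 80 °C, then cooled to room temperature. Zeta potential measured on 100 μM micelles dissolved in water, n = 3.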
For data set [2], the system named is 22Rv1 prostate cancer cells. It is filed as cell-based. Particulars: 72 h.
Data set [3] deals with WEHI 274.1 murine monocytes. As to the kind of experiment: In vitro cell viability. The note with it: MTS assay, varying concentrations, 24 and 72 h, n = 6. A general note: Tetrazolium assays rely on reduction of a dye to a coloured formazan, in cell work by metabolically active cells.
Data set [4] concerns CCR2 gene expression in 22Rv1 prostate cancer cells. Briefly: CCR2 expression by qRT-PCR. Format: cell-based. Particulars: 22Rv1 cells, 5 μM (noncytotoxic), vs PBS, n = 3. The method in brief: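 22Rv1 cells kept in RPMI-1640 with 10% FBS and 1% penicillin-streptomycin at 37 °C, 5% CO2, treated with test compound at 5 μM or PBS. cDNA made with an RT2 first-strand kit and amplified with RT2 SYBR Green qPCR master mix. Relative expression vs Actb or GAPDH housekeeping gene by the 2ΔΔCq method. n = 3, mean ± SEM.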
In general terms: Real-time PCR tracks product formation cycle by cycle.

The subject of data set [5] is WEHI 274.1 murine monocytes. As to the kind of experiment: Chemotaxis assay. It is filed as cell-based. Particulars: 1000 μM, 4 h, transwell 8 μm pores, Pico Green, n = 5, mean ± SEM.

Where no end group is shown, it is not given here.

What is called IC50 is the concentration that gives 50% inhibition. “CYNSLVFRIRNSTQRKYRASISTK-OH [scrambled peptide]”: the IC50 in data set [1] is above 100 µM; in data set [2] it was 76.1 ± 15.8 µM. In the data set “Zeta potential analysis”, this substance displayed a zeta potential of 7.2 ± 3.4 mV. Moreover, the “cell viability of monocytes” value in data set [3] is “no decrease in cell viability”. In addition, the “downregulation of CCR2 gene expression” value in data set [4] is “unappreciable CCR2 changes”. Further, the “migrated monocytes (DNA quantification)” value in data set [5] is 13.9 ± 2.8 ng DNA/mL.
